Measurements taken from ChEMBL document CHEMBL1157059, “Eremophilane-type sesquiterpenes from the fungus Xylaria sp. BCC 21097” (J Nat Prod, 2010).
Values after ≈ are worked out from the molar mass of the structure shown.

Experiments:
[1] = system: Mycobacterium tuberculosis; assay: Antituberculosis activity against Mycobacterium tuberculosis H37Ra by green fluorescent protein microplate assay; assay type: functional
MCF7 = assay: Cytotoxicity against human MCF7 cells after 45 hrs by resazurin microplate assay; assay type: functional, cell-based; settings: MCF7, 45 h
Outline: (§1)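 Human cancer cell panel in the resazurin microplate assay: KB (oral epidermoid carcinoma), MCF-7 (breast cancer) and NCI-H187 (small-cell lung cancer).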

Vero = assay: Cytotoxicity against african green monkey Vero cells by green fluorescent protein microplate assay; assay type: cell-based; settings: Chlorocebus sabaeus
Outline: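 Vero cells (African green monkey kidney […]) tested in the green fluorescent protein microplate assay (GFPMA), the same format the paper used for Mycobacterium tuberculosis H37Ra.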

NCI-H187 = assay: Cytotoxicity against human NCI-H187 cells after 45 hrs by resazurin microplate assay; assay type: functional, cell-based; settings: NCI-H187, 45 h; outline: as §1
Plasmodium falciparum = assay: Antimalarial activity against Plasmodium falciparum K1 after 18 hrs by [G-3H]hypoxanthine uptake assay; assay type: functional, organism-based; settings: K1, 18 h
Outline: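 Plasmodium falciparum K1, a multidrug-resistant strain, tested by the microculture radioisotope technique.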

Candida albicans = assay: Antifungal activity against Candida albicans after 45 hrs by resazurin microplate assay; assay type: functional, organism-based
KB = assay: Cytotoxicity against human KB cells after 45 hrs by resazurin microplate assay; assay type: functional, cell-based; outline: as §1

Row | SMILES | MIC [1] [µM] | IC50 (MCF7) [µM] | IC50 (Vero) [µM] | IC50 (NCI-H187) [µM] | IC50 (Plasmodium falciparum) [µM] | IC50 (Candida albicans) [µM] | IC50 (KB) [µM]
1 | C[C@H]1CC[C@@H]2O[C@@]23C[C@H]2OC(=O)C(CO)=C2C[C@]13C | > 189 | > 189 | > 189 | > 189 | > 38 | > 189 | > 189
2 | C=C1C(=O)O[C@@H]2C[C@]34O[C@H]3CC[C@H](C)[C@@]4(C)C[C@]12O | 47 (≈ 12.4 µg/mL) | 10 | 9.4 | 5.8 | 13 | 7.8 | 10
3 | C=C1C(=O)O[C@@H]2C[C@]3(O)[C@H](O)CC[C@H](C)[C@@]3(C)C[C@]12O | > 177 | 15 | 8.5 | 7.2 | > 35 | > 177 | 5
4 | C=C1C(=O)O[C@@H]2C[C@]3(O)[C@H](OC)CC[C@H](C)[C@@]3(C)C[C@]12O | 42 (≈ 12.4 µg/mL) | 15 | 3.9 | 3.8 | 8.1 | > 169 | 21
5 | CC1=C2C[C@]3(C)[C@@H](C)CC[C@@H](O)[C@@]3(O)C[C@H]2OC1=O [MAIRETOLIDE F] | > 188 | > 188 | > 188 | > 188 | > 38 | > 188 | > 188
